An excerpt weighted towards active compounds, which were near 2.3% of everything screened.
TRPC4 act: activators of mouse TRPC4 channel, primary screen, Fluo4 calcium, HEK293 TRPC4beta/mu-opioid cells | Fluo4 calcium fluorescence; stronger effect = higher value | Short transient receptor potential channel 4 (Mus musculus), Q9QUQ5 | B-score at 10 µM | actives 0.49% (n = 310,000) | AID 2237, 2010;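 active means B-score above 5 SD of library B-scores, and initial fluorescence ratio not above library mean plus 5 SD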;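 further: positive B-score marks a calcium rise read as TRPC4 activation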
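System – HEK293 cells stably co-expressing mouse TRPC4beta and mu-opioid receptor · Signal – Fluo4 calcium-sensitive dye fluorescence, kinetic, 1 Hz baseline · Benchmarks – buffer (low) and maximal DAMGO (high) · Read-out – B score of integrated fluorescence ratio per well · Incubation – dye loading 45 min room temperature, 110 s kinetic read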
TRPC4 potent: positive allosteric modulators of TRPC4, primary screen, cell-based, mouse TRPC4beta, HEK293 mu-opioid, Fluo-4 calcium | actives 0.42% (n = 310,000) | Short transient receptor potential channel 4 (Mus musculus), Q9QUQ5 | AID 2227, 2009 | DAMGO EC20, Fluo-4 Ca2+ flux; stronger effect = higher value | B-score at 10 µM;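 active means B-score of calcium response area above 5 SD of library B-scores, with initial fluorescence ratio within 5 SD of library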
TRPC6 inh: mouse TRPC6 channel inhibitors, primary screen, cell-based, HEK293, membrane potential dye | actives 1.1% (n = 310,000) | Short transient receptor potential channel 6 (Mus musculus), Q61143 | B-score at 10 µM | ACh-evoked depolarization; stronger effect = lower value;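 active means B-score under library mean minus 3 SD, initial fluorescence not abnormally high, positive integrated signal ratio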;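 further: B-score derived from integrated fluorescence ratio over the kinetic read; more negative B-score means stronger inhibition of depolarization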
Target sequence (Q61143 whole entry, looked up): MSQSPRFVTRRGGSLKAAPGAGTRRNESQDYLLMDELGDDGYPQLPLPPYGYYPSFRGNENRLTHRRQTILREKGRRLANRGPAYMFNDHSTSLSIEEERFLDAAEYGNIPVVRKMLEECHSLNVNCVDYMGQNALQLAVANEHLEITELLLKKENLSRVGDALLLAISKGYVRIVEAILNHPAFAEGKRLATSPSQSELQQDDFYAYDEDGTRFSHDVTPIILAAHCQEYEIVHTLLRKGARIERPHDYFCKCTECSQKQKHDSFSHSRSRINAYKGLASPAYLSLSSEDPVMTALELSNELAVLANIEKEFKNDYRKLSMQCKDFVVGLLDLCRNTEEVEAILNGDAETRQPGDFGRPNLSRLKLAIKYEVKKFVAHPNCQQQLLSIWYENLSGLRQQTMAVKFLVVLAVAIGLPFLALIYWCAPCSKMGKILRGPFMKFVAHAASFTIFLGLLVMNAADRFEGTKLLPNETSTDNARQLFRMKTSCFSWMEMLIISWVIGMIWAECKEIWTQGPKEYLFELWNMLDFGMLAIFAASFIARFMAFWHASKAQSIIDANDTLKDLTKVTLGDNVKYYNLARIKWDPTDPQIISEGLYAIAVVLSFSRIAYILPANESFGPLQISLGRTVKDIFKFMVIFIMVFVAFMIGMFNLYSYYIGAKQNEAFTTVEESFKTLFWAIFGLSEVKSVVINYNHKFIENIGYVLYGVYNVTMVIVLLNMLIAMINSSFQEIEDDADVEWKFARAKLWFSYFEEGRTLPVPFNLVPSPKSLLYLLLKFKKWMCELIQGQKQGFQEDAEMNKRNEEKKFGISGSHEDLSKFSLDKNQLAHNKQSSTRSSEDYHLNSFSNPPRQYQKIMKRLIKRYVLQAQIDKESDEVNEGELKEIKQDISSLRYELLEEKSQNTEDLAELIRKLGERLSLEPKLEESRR
TRPC4 block: inhibitors of mouse TRPC4 channel, primary screen, Fluo4 calcium, HEK293 TRPC4beta/mu-opioid cells | Short transient receptor potential channel 4 (Mus musculus), Q9QUQ5 | DAMGO-evoked Fluo4 calcium flux; stronger effect = lower value | B-score at 10 µM | actives 0.39% (n = 300,000);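 active means B-score over 3 SD under the library average, no early fluorescence shift, positive overall ratio signal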
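Material: HEK293 cells with stable TRPC4beta plus mu-opioid receptor expression / Probe or stimulus: DAMGO in two steps, submaximal then maximal / Compound: single concentration per test compound / Technique: kinetic Fluo4 fluorescence imaging of calcium influx / Read-out: per-well B score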
TRPC6 activator: mouse TRPC6 channel activators, primary screen, cell-based, HEK293, membrane potential dye; HEK293-TRPC6 membrane potential dye fluorescence; stronger effect = higher value; actives 0.13% (n = 310,000); B-score at 10 µM; Short transient receptor potential channel 6 (Mus musculus), Q61143;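 active means B-score of the integrated fluorescence ratio above library mean plus 3 SD, and starting fluorescence ratio within library mean plus 5 SD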;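 further: higher score means more depolarization so channel activation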
DNA FID counter: compounds displacing fluorescent DNA intercalator, primary screen, artefact control for HCV NS3 helicase inhibitor project, biochemical, FID fluorescence. DNA fluorescent intercalator displacement. inhibition, % at 7.9 µM. actives 0.17% (n = 290,000). AID 1845, 2009; in the data active means inhibition above about 37%;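 further: higher means more ethidium bromide displaced from hairpin DNA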
Hits are given with their value.

Screening CCN(CC)CCNC(=S)Nc1ccc2nc(N3CCN(CC)CC3)cc(C)c2c1 returned TRPC4 act inactive, TRPC4 potent inactive, TRPC6 inh inactive, TRPC4 block inactive, TRPC6 activator inactive and DNA FID counter 38.5.
For COc1ccc(NC(=O)Cc2nnc(SCC(=O)Nc3ccc(F)cc3)n2C)cc1 the results were TRPC4 act inactive, TRPC4 potent inactive, TRPC6 inh inactive, TRPC4 block inactive, TRPC6 activator inactive and DNA FID counter inactive.
CCCn1c(SCC(=O)N2c3ccccc3Sc3ccccc32)nc2c1c(=O)n(C)c(=O)n2C was read as TRPC4 act inactive, TRPC4 potent 77, TRPC6 inh inactive, TRPC4 block inactive, TRPC6 activator inactive and DNA FID counter inactive.
Cc1ccc2cc(/C=N/Nc3nc4ccccc4[nH]3)c(Cl)nc2c1 was read as TRPC4 act inactive, TRPC4 potent inactive, TRPC6 inh inactive, TRPC4 block inactive, TRPC6 activator inactive and DNA FID counter inactive.
Screening Cc1ccc(N(C)S(=O)(=O)c2c[nH]c3ccc([N+](=O)[O-])cc23)cc1 returned TRPC4 act inactive, TRPC4 potent inactive, TRPC6 inh inactive, TRPC4 block inactive, TRPC6 activator inactive and DNA FID counter inactive.
For CCCS(=O)(=O)c1c(S(=O)(=O)CCC)c2cnccn2c1C(=O)c1ccc(Cl)cc1 the results were TRPC4 act inactive, TRPC4 potent 12, TRPC6 inh inactive, TRPC4 block inactive, TRPC6 activator inactive and DNA FID counter inactive.
`CCN1CCN(c2c(Cl)cccc2NC(=O)c2ccc([N+](=O)[O-])o2)CC1` gave TRPC4 act inactive, TRPC4 potent inactive, TRPC6 inh -8.7, TRPC4 block inactive, TRPC6 activator inactive and DNA FID counter inactive.
`CCCCCCCCC[n+]1cccc2c3ccccc3ccc21` gave TRPC4 act inactive, TRPC4 potent inactive, TRPC6 inh -5.7, TRPC4 block inactive, TRPC6 activator inactive and DNA FID counter inactive.
For CNc1nc(SC)n(C)c(=O)c1N=O the results were TRPC4 act inactive, TRPC4 potent inactive, TRPC6 inh inactive, TRPC4 block inactive, TRPC6 activator inactive and DNA FID counter inactive.
`CCN1CCN(c2c(Cl)cccc2NC(=O)c2cccs2)CC1` gave TRPC4 act inactive, TRPC4 potent 39, TRPC6 inh inactive, TRPC4 block inactive, TRPC6 activator inactive and DNA FID counter inactive.
Screening COc1ccc(OCCNc2cc(N3CCCCC3)ccc2[N+](=O)[O-])cc1 returned TRPC4 act inactive, TRPC4 potent inactive, TRPC6 inh inactive, TRPC4 block inactive, TRPC6 activator inactive and DNA FID counter inactive.
`NC(=O)c1ccc(CN2CCc3ccccc3C2)cc1` gave TRPC4 act inactive, TRPC4 potent inactive, TRPC6 inh inactive, TRPC4 block inactive, TRPC6 activator inactive and DNA FID counter inactive.
For COc1ccc(S(=O)(=O)N2CCCCCC2)cc1C(=O)N(CC(C)C)C1CCS(=O)(=O)C1 (configuration not stated) the results were TRPC4 act inactive, TRPC4 potent inactive, TRPC6 inh inactive, TRPC4 block inactive and TRPC6 activator inactive.
Cc1ccc(Cn2c(Cc3ccccc3)nc3ccccc32)cc1 was read as TRPC4 act inactive, TRPC4 potent inactive, TRPC6 inh inactive, TRPC4 block -6, TRPC6 activator inactive and DNA FID counter inactive.
For Cc1cccc(C)c1NC(=O)CNC(=O)CCCc1c[nH]c2ccccc12 the results were TRPC4 act inactive, TRPC4 potent inactive, TRPC6 inh inactive, TRPC4 block inactive and TRPC6 activator inactive.
Screening Cc1cc(C)c(S(=O)(=O)NCc2cccs2)cc1C returned TRPC4 act inactive, TRPC4 potent 13, TRPC6 inh inactive, TRPC4 block inactive, TRPC6 activator inactive and DNA FID counter inactive.
Screening Cc1ccc2nc3c(cc(C(=O)NCCc4ccccc4)c(=N)n3CCN3CCOCC3)c(=O)n2c1 returned TRPC4 act inactive, TRPC4 potent inactive, TRPC6 inh inactive, TRPC4 block inactive, TRPC6 activator inactive and DNA FID counter inactive.
Screening O=C(N/N=C/c1cc([N+](=O)[O-])cc(Br)c1O)C12CC3CCC(CC(C3)C1)C2 returned TRPC4 act 136, TRPC4 potent inactive, TRPC6 inh inactive, TRPC4 block inactive, TRPC6 activator inactive and DNA FID counter inactive.
Screening Cc1ccc(C(=O)Nc2ncccc2O)o1 returned TRPC4 act inactive, TRPC4 potent inactive, TRPC6 inh inactive, TRPC4 block inactive and TRPC6 activator inactive.
Screening O=S(=O)(c1ccc(Cl)cc1Br)N1CCCCC1 returned TRPC4 act inactive, TRPC4 potent 17, TRPC6 inh inactive, TRPC4 block inactive, TRPC6 activator inactive and DNA FID counter inactive.
`COC(C(=O)Nc1ccnn1C1CCN(Cc2cnn(C(C)C)c2)CC1)c1ccccc1` (configuration not stated) gave TRPC4 act inactive, TRPC4 potent inactive, TRPC6 inh inactive, TRPC4 block inactive, TRPC6 activator inactive and DNA FID counter inactive.
COCCn1nnnc1C(c1cccc(OC)c1OC)N1CCN(C2CCCCC2)CC1 (configuration not stated) was read as TRPC4 act inactive, TRPC4 potent inactive, TRPC6 inh inactive, TRPC4 block -6, TRPC6 activator inactive and DNA FID counter inactive.
Fc1ccc(Nc2ccnc(Nc3ccc(F)cc3)n2)cc1 was read as TRPC4 act inactive, TRPC4 potent inactive, TRPC6 inh inactive, TRPC4 block inactive, TRPC6 activator inactive and DNA FID counter 39.2.
For CC1CC(C)CN(CCCNC(=O)CCC(=O)N2CC(C)Oc3ccccc32)C1 (configuration not stated) the results were TRPC4 act 53, TRPC4 potent inactive, TRPC6 inh inactive, TRPC4 block inactive, TRPC6 activator inactive and DNA FID counter inactive.
CCOC(=O)C1(CCOc2ccccc2)CCN(Cc2nccn2CC)CC1 was read as TRPC4 act inactive, TRPC4 potent inactive, TRPC6 inh inactive, TRPC4 block inactive, TRPC6 activator inactive and DNA FID counter inactive.
Screening CCCCNC(=S)Nc1ccc2nc(N3CCN(CC)CC3)cc(C)c2c1 returned TRPC4 act inactive, TRPC4 potent inactive, TRPC6 inh inactive, TRPC4 block inactive, TRPC6 activator inactive and DNA FID counter inactive.
Screening CCOC(=O)C1CCN(CC(O)COCc2ccc3c(c2)OCO3)CC1 (configuration not stated) returned TRPC4 act inactive, TRPC4 potent inactive, TRPC6 inh inactive, TRPC4 block inactive, TRPC6 activator inactive and DNA FID counter inactive.
